Compound activity as filed in PubChem.
UCH37 DUB inh = inhibitors of human UCH37 deubiquitinase, primary screen, biochemical, Ub-AMC cleavage, fluorescence; 330,000 compounds, 0.33% hits; inhibition, % (no concentration beside the values); purified proteasome/UCH37; AID 588478, 2011; Ubiquitin carboxyl-terminal hydrolase isozyme L5 (Homo sapiens), Q9Y5K5;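 active = mean inhibition over replicate wells above about 20%, limit read from the data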
Target sequence (Q9Y5K5 whole entry, looked up): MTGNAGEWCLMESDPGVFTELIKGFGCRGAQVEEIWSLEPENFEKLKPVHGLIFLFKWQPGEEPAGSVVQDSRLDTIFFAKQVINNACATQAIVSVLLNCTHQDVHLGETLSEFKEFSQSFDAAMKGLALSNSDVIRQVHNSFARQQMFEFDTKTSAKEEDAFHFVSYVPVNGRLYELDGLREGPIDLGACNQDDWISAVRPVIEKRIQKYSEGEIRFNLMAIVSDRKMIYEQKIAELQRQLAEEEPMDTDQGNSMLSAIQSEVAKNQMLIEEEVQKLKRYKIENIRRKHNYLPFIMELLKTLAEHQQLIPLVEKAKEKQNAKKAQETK
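Schedule: 30 min plus 25 min, room temperature / Material: human UCH37 within purified proteasomes / Technique: AMC fluorescence intensity at 355/460 nm / Buffer or medium: pH 7.4 Tris-HCl (50 mM) with ovalbumin, ATP-MgCl2, DTT / Controls: wells without proteasome as full block, compound-free enzyme plus substrate as uninhibited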
FGF22 binding = binders of human FGF22 protein, primary screen, FGF22 synaptogenesis inhibitor project, biophysical, thermal shift, single point; AID 651658, 2012; 340,000 compounds, 1.5% hits; recombinant FGF22 thermal shift, SYPRO orange fluorescence; percent of sucrose octasulfate shift, DMSO zero; activity (Tm shift, normalised), % at 9.99 µM; Fibroblast growth factor 22 (Homo sapiens), Q9HCT0;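 active = mean Tm shift, scaled 0 neutral to 100 positive control, at about 1.3% or above, every replicate too, limit read from the data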
CASP6 VEID inh = human caspase-6 inhibitors, primary screen, biochemical, VEID-R110 fluorescence, single point, set 2 | P55212 | purified caspase-6, Z-VEID-R110 cleavage fluorescence | inhibition, % at 12.5 µM | 350,000 compounds, 0.53% hits | AID 686996, 2013;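 active = mean inhibition across replicates at least about 35%, with every replicate also reaching that limit, limit read from the data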
NSD2 inh = NSD2 histone methyltransferase inhibitors, primary screen, biochemical, AlphaScreen, single concentration, set 2. inhibition, % at 12.5 µM. Histone-lysine N-methyltransferase NSD2 (Homo sapiens), O96028. 310,000 compounds, 0.54% hits. AID 743445, 2014. NSD2 peptide methylation, 120 min; in the data active = inhibition above about 50%
SIRT5 block = SIRT5 desuccinylase inhibitors, primary screen, biochemical, fluorescence imaging, single point, set 5 | 330,000 compounds, 1.1% hits | NAD-dependent protein deacylase sirtuin-5, mitochondrial (Homo sapiens), Q9NXA8 | Purified SirT5, succinyl-peptide AMC, trypsin-coupled fluorescence | AID 652115, 2013 | inhibition, % at 15 µM; in the data active = inhibition above about 15%
Target sequence (Q9NXA8 whole entry, looked up): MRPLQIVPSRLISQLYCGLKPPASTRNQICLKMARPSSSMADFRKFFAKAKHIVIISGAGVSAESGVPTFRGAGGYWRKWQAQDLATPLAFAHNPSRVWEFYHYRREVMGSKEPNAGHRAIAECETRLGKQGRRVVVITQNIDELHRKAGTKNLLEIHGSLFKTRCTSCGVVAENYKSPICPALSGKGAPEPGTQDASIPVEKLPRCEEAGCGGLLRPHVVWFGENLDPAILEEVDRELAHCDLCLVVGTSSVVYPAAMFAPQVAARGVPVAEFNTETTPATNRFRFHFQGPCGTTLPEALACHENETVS
A number is an active result; n = inactive; x = no result shown; ! = a repeat was not active. An excerpt weighted towards active compounds, which were near 2.6% of everything screened.

SMILES | UCH37 DUB inh | FGF22 binding | CASP6 VEID inh | NSD2 inh | SIRT5 block
COc1ccc(S(=O)(=O)N(C)C[C@H]2Oc3cc(C#CC4CCCC4)ccc3S(=O)(=O)N([C@@H](C)CO)C[C@@H]2C)cc1 | x | x | n | x | 24.6
COc1ccc(S(=O)(=O)N(C)C[C@H]2Oc3ccc(NC(=O)NC4CCCCC4)cc3C(=O)N([C@H](C)CO)C[C@@H]2C)cc1 | x | n | n | x | 20!
N#Cc1ccc(OCC(=O)N/N=C(\CCC(=O)O)c2cccs2)cc1 | x | 43 | n | x | n
CCCNC(=S)N1CCC(NC(=O)c2ccc(C)cc2)CC1 | n | n | n | n | 24.7
CC(=NNC(=O)c1ccc(NN=C(C)c2ccc(O)cc2)cc1)c1ccc(O)cc1 | n | x | x | x | x
Cc1cccc(NC(=S)Nn2cnnc2)c1C | n | 43 | n | n | n
COc1ccc(OCC(=O)OCC(=O)Nc2cc(S(=O)(=O)N3CCOCC3)ccc2Cl)cc1 | n | 42.9 | n | n | x
O=C(CCS(=O)(=O)c1ccc(Br)cc1)NC1CCCCCC1 | n | n | 61 | n | n
Cc1noc(C)c1NC(=O)Nc1ccc2c(c1)C(=O)N([C@@H](C)CO)C[C@H](C)[C@@H](CN(C)C(=O)c1ccccc1)OCCCC[C@@H](C)O2 | x | n | n | x | n
C[C@H]1CN([C@@H](C)CO)C(=O)c2cc(Br)cnc2O[C@@H]1CN(C)C(=O)C1CCOCC1 | x | n | n | x | n
O=C(CCS(=O)(=O)c1ccc(Br)cc1)NCCC1=CCCCC1 | n | n | 66 | n | n
Cc1cccc(C)c1N1C(=O)CC(Sc2ccccc2N)C1=O (stereo not drawn) | x | 43.6 | n | n | x
C#Cc1ccc([C@@H]2C=C(C(=O)N3CCOCC3)O[C@H](OCC)[C@H]2CCCO)cc1 | 27 | n | n | x | x
COCC(=O)N1[C@@H](C#N)[C@H](c2ccccc2-c2cccc(F)c2)[C@@H]1CO | x | n | n | x | n
C#Cc1ccc([C@H]2C=C(C(=O)NCc3ccccc3)O[C@@H](OCC)[C@@H]2CCCO)cc1 | n | n | n | x | 21!
Oc1ccc(C=NNc2ccnc3cc(Cl)ccc23)cc1O | n | x | x | x | x
O=C1N/C(=C\c2ccc(O)cc2)C(=O)c2ccccc21 | 87 | x | 83 | n | n
CC(C)(C)Cc1nnc(NC(=O)Cc2cccs2)s1 | n | n | n | n | 29.4
COC(=O)C1=C(C)N(Cc2ccccc2C(F)(F)F)C(=NCc2ccc3c(c2)OCO3)NC1c1ccccc1 (stereo not drawn) | x | n | n | n | 17
CN1CCN(C(=O)C[C@@H]2C[C@H]3c4cc(NS(=O)(=O)c5ccc(F)cc5)ccc4O[C@H]3[C@@H](CO)O2)CC1 | x | n | x | x | x
CO[C@H]1CN(C)C(=O)c2cc(NC(=O)C3CCOCC3)ccc2OC[C@@H](C)N(C(C)=O)C[C@H]1C | x | n | n | x | n
O=C(/C=C/c1ccc(O)c(O)c1)c1ccccc1O | n | n | n | 62.2 | n
C[C@@H]1CCCCO[C@@H](CN(C)C(=O)CCCN(C)C)[C@H](C)CN([C@@H](C)CO)C(=O)c2cc(NS(=O)(=O)c3ccc(F)cc3)ccc2O1 | x | n | n | x | n
Cc1ccc(Cl)cc1NC(=O)Nc1cccs1 | n | 43.0 | n | n | n
O=C(CCN1C(=O)/C(=C/c2ccco2)SC1=S)Nc1ccc(C(=O)O)c(O)c1 | n | n | 73.6 | n | 49.7
SMILES | UCH37 DUB inh | FGF22 binding | CASP6 VEID inh | NSD2 inh | SIRT5 block
CC(=O)Nc1ccc(SC(Sc2ccc(NC(C)=O)cc2)c2ccccc2)cc1 | x | 1.4 | n | n | n
O=C(NCc1ccco1)C1CC(c2ccc(Cl)cc2)=NO1 (stereo not drawn) | n | 43 | n | n | n
CC1=CC(C)C(=O)N(CCN2CCOCC2)C(C)=C1 (stereo not drawn) | x | 43.4 | n | n | x
C[C@H]1CN([C@@H](C)CO)C(=O)Cc2cc(N(C)C)ccc2O[C@H]1CN(C)S(=O)(=O)c1ccccc1 | x | n | n | x | n
O=[N+]([O-])c1ccc(C=NN2CCN(Cc3ccccc3)CC2)cc1 | n | x | x | x | x
CCCNC(=O)N1CC2(C1)[C@@H](c1ccccc1)[C@H](CO)N2C(=O)C1CCC1 | x | x | n | x | n
COc1ccc(NC(=O)Nc2ccc3c(c2)C(=O)N([C@@H](C)CO)C[C@H](C)[C@@H](CN(C)C(=O)Nc2ccc(F)cc2)OCCCC[C@H](C)O3)cc1 | x | n | n | x | 17
O=C(O)CCCC(=O)OCCCc1cc2ccccc2c(=O)o1 | x | n | 37.4 | x | x
O=C(NN=Cc1ccoc1)c1cccc(OC(F)(F)C(F)F)c1 | n | x | x | x | x
CC(=O)Nc1cccc(C(=O)OCc2ccc([N+](=O)[O-])cc2)c1 | n | 43 | n | n | n
O=C(NCc1ccco1)c1ccc(C(=O)NCc2ccco2)s1 | n | x | x | n | x
Cc1ccc(C(=O)Nc2nc(-c3ccccc3)c(-c3ccccc3)o2)cc1 | n | x | x | n | x
CCNC(=O)Nc1ccc2c(c1)C(=O)N(C)[C@@H]1CC[C@@H](CC(=O)N[C@H](C)c3ccccc3)O[C@@H]1CO2 | x | x | x | x | n
CCSC1=NCCN1S(=O)(=O)c1ccc(Cl)cc1 | n | 43.0 | n | n | n
O=C(O)CCCCn1c(SCc2cc(=O)n3cc(Cl)ccc3n2)nc2ccsc2c1=O | n | n | n | n | n
C[C@@H]1CCCCO[C@H](CN(C)C(=O)CCC(F)(F)F)[C@@H](C)CN([C@H](C)CO)C(=O)c2cc(NC(=O)NC3CCCCC3)ccc2O1 | x | n | n | x | n
COc1ccc(S(=O)(=O)N(C)C[C@@H]2Oc3cc(C#CC4CC4)ccc3S(=O)(=O)N([C@H](C)CO)C[C@H]2C)cc1 | x | n | n | x | 15
